Bioassay records from PubChem BioAssay.
Rows were chosen to be rich in hits. Some 12% of all compounds tested hit in one or more screens of this group.
Autophagy HCS: modulators of autophagy; MEF GFP-LC3 puncta imaging; test concentration mostly 10 µM; calls only at 10 µM (by protocol); actives 0.98% (n = 190,000);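 active means percentage of spot-positive cells more than 3 SD above its plate mean, without a fluorescence outlier flag or 80% toxicity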;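 further: spot-positive cell cutoff set from DMSO-treated cells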
MT stabilize HCS: microtubule stabilization, imaging screen. actives 0.83% (n = 200,000). HeLa tubulin immunostaining HCS, 24 h; share of cells brighter than vehicle mean+2SD. % tubulin-high responders, % at 10 µM;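 active means plate Z-score above 3 for both tubulin-high and condensed-nucleus cell shares, with cell loss under 80%, at 10 µM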;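 further: anti alpha tubulin signal scored within the nucleus-defined area of each cell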
CHOP inh: CHOP inhibition in unfolded protein response | CHO-K1 CHOP-promoter luciferase, tunicamycin-induced, 15-18 h | inhibition, % at 10 µM | actives 3.8% (n = 220,000);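 active means compounds that reduced the stress-induced luciferase reporter signal by more than about 70% of percent inhibition, limit read from the data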;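 further: 0% = tunicamycin plus vehicle and 100% = wells without tunicamycin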
Lmaj promast: Leishmania major promastigote growth inhibition; AID 1063; inhibition, % at 10 µM; actives 9% (n = 200,000); Leishmania major promastigotes, resazurin fluorescence viability; in the data active means inhibition above about 50%;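 further: promastigotes grown with compound for 44 hours at 28 °C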
b-catenin transl: beta-catenin nuclear translocation modulation; HeLa beta-catenin nuclear translocation, immunofluorescence imaging; nuclear translocation activity, % at 5 µM; actives 0.3% (n = 190,000); AID 1665;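 active means nuclear translocation activity above 50% at 5 µM, with a well cell count of 50 or more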;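 further: per-cell ratio of nuclear to cytoplasmic median beta-catenin stain intensity; plate controls were DMSO negative control for no effect and GSK-3 inhibitor IX positive control for full effect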
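Test system: human HeLa cell line; Doses: 5 µM primary, 0.02–20 µM confirmation; Incubation: 24 h compound exposure, 37°C; Detection: beta-catenin immunofluorescence imaging with DAPI; Read-out: beta-catenin nuclear/cytoplasmic ratio, % activation.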
Dynein cargo inh: blocks dynein driven cargo transport along microtubules. 3617.4 mouse cells, GR-EGFP nuclear translocation imaging; test concentration mostly 20 µM; stimulated with dexamethasone, 1 µM; hits give low values. z-score, hits read low. actives 0.47% (n = 220,000). AID 1381;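 active means plate z-score of nuclear minus cytoplasmic receptor signal below a set negative limit, without overly bright fluorescence or cell loss, cut at about -3.5 in these data, passing the limit was not always enough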;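 further: z-score of nuclear minus cytoplasmic ring GR-EGFP intensity difference per well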
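Buffer or medium: tetracycline-free induction medium containing charcoal-stripped FBS / Reagent: dexamethasone agonist, 1.0 µM final, for 30 min / Technique: automated 10x imaging of fixed Hoechst-stained cells / Times: induction 48 h, compound 1 h, agonist 30 min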
Numbers without * were called inactive; i = inactive; / = no result shown; + = active, no number.

SMILES	Autophagy HCS	MT stabilize HCS	CHOP inh	Lmaj promast	b-catenin transl	Dynein cargo inh
O=C(NC1CCCCCC1)C1CCC(CNS(=O)(=O)c2ccc(Br)s2)CC1 (centres undefined)	i	4	95*	5	-3	-0.6
O=C(CCC(=O)c1ccc(F)cc1)Nc1cccc(S(=O)(=O)Nc2cccc(Cl)c2)c1	i	1	49	69*	-2	0.85
CCN1CCN(C(=O)CN(c2cccc(Br)c2)S(=O)(=O)c2ccccc2)CC1	i	4	-19	98*	1	2.7
CC(C)(C)NC(=O)CSc1ncnc2c1nnn2Cc1ccccc1Cl	i	5	1	57*	-3	-2.9
CCOc1ccc(S(=O)(=O)Nc2cccc(OC)c2)cc1	i	16*	54	10	/	0.53
CCC(=O)N(Cc1ccco1)c1nc(-c2ccc(OC)cc2)cs1	i	3	0	49	-1	-0.062
c1ccc(-c2nc(NCC3CCCO3)c3ccccc3n2)nc1 (centres undefined)	i	5	-1	100*	3	0.22
C#CCn1cc(/C=N/Nc2nc3ccccc3[nH]2)c2ccccc21	i	3	14	101*	1	-0.072
COC(=O)Nc1ccc2c(c1)N(C(=O)CCN1CCN3CCCC3C1)c1ccccc1S2 (centres undefined)	i	5	34	71*	-6	1.8
CCC(C)NC(=O)CN1C(=O)NC2(CCc3ccccc3C2)C1=O (centres undefined)	i	6	4	-2	0	0.17
Cc1ccc(Oc2nc3c(C)cccn3c(=O)c2/C=C(\C#N)C(N)=O)cc1	/	/	13	/	-1	-0.22
Cc1ccc(S(=O)(=O)/C(C#N)=C/c2c(Oc3ccc(Cl)cc3)nc3c(C)cccn3c2=O)cc1	i	2	32	77*	-2	-0.033
COc1cc2ncnc(NCc3ccco3)c2cc1OC	i	4	18	7	-1	-0.34
CC(C)Oc1ccc(C(=O)Nc2ccc(Cl)c(S(=O)(=O)Nc3ccc(Cl)cc3)c2)cc1	i	2	71*	22	-1	0.047
COc1ccc(-n2nc3cc(C)c(NC(=O)C(C)C)cc3n2)cc1	i	5	40	-2	-4	-0.88
O=C(c1ccc(NC(=S)NCc2ccco2)cc1)N1CCOCC1	i	3	0	-4	0	-1.4
COc1cccc(C(=O)/C=C/Nc2cc(C)ccc2O)c1	+	2	/	26	/	-0.25
Cn1c(=O)c(=O)n(C)c2cc(S(=O)(=O)N3CCc4ccccc43)ccc21	i	4	47	52*	-4	-0.79
CC(C)N1CCC(N2CCN(Cc3cnc(-c4ccccc4)s3)CC2CCO)CC1 (centres undefined)	i	3	5	6	1	1.1
CC(=O)c1cccc(NC(=O)c2cc(-c3ccc(C)cc3)on2)c1	i	3	-33	62*	0	0.37
O=C(Nc1ccc2c(c1)OCO2)c1noc2c1CCCCC2	+	3	0	-6	0	1.1
CC(=O)NCCOc1nc(N(C)C)nc(N2CCCCC2)n1	i	5	-3	-4	0	-0.025
COc1cc(/C=N/NC(=O)c2ccc(O)cc2)ccc1Oc1ccc([N+](=O)[O-])cn1	i	4	8	-4	2	0.023
CCOC(=O)C1CCN(C(c2cc3c(C)ccc(C)c3[nH]c2=O)c2nnnn2C2CCCCC2)CC1 (centres undefined)	i	8	68	99*	-3	-0.099
O=C(O)c1cc(-c2ccncc2)nc2ccc(S(=O)(=O)N3CCOCC3)cc12	i	5	24	-5	-3	1.4
SMILES	Autophagy HCS	MT stabilize HCS	CHOP inh	Lmaj promast	b-catenin transl	Dynein cargo inh
CNCC(O)Cn1c(C(F)(F)F)nc2ccccc21 (centres undefined)	i	4	12	-10	-4	0.22
O=C(C1CC=CCC1)N1CCN(C(=O)C2CC=CCC2)CC1 (centres undefined)	i	2	-5	-6	-2	-0.42
Cc1ccc(NC(=O)C2CCN(c3cnccn3)CC2)cc1C	i	2	4	89*	1	-0.32
COc1ccccc1N(C)S(=O)(=O)c1ccc(C(=O)OCC(=O)NCC(F)(F)F)cc1	i	2	19	-10	0	-0.67
CCCCCN=CC1=C(O)CC(c2ccccc2)CC1=O (centres undefined)	i	4	21	-7	-3	-0.54
CC(OC(=O)c1cc2sccc2n1C)C(=O)NC(C)(C)C (centres undefined)	i	3	14	0	0	-0.33
CCOc1ccc(NC(=O)N[C@@H](Cc2ccccc2)C(=O)O)cc1	/	/	0	/	1	1.3
CC(Sc1nc(N(C)C)nc(N2CCOCC2)n1)C(=O)Nc1ccccc1 (centres undefined)	i	4	47	63*	0	1.8
CCOc1ccc(-n2c(=O)[nH]cc(C(=O)Nc3ccc(OC)c(OC)c3)c2=O)cc1	i	4	5	-6	0	1.1
CCOC(=O)N1CCC(NC(=O)c2cnn3c2NC(c2ccco2)CC3C(F)(F)F)CC1 (centres undefined)	i	3	-7	-1	-4	-0.18
CC1(C)CC(=O)C2=C(C1)NC(Nc1nc3ccccc3o1)=NC21CCCCC1	i	3	21	59*	-3	-0.21
CC(=O)c1cc(-c2ccccc2)n(CC(=O)N2CCC(N3CCCCC3)CC2)c1C	i	3	7	95*	/	0.13
O=C(NCc1cccnc1)c1ccc2c(c1)OCO2	i	5	10	-3	-3	-0.051
Cc1ccc(C(C)(C)C)c(OCCN2CCCC2)c1	i	3	7	4	-1	-0.56
CCN(c1ccccc1)S(=O)(=O)c1ccc(OC)c(NC(=O)CN(C)C)c1	i	3	0	16	0	-0.59
N#Cc1ccc(COn2nnc3ccccc32)cc1	i	2	8	-8	-1	0.032
COc1cc(NC(=O)c2ccc(OC)c([N+](=O)[O-])c2)ccc1NC(=O)c1cccs1	i	3	-25	84*	0	1.9
N#C/C(=C/c1cccs1)c1nc2ccccc2[nH]1	i	2	12	85*	/	-0.98
Cc1ccsc1C(=O)C1CCCN(Cc2cccn2-c2ccc(Cl)cn2)C1 (centres undefined)	i	3	-2	94*	1	-0.24
CC(C)Cn1c(N)c(C(=O)COC(=O)c2cc(-c3ccccc3)nc3ccccc23)c(=O)n(C)c1=O	i	8	52	100*	3	-0.19
CCOc1ccc(CN2CCN(Cc3cc4ccccc4[nH]3)CC2CCO)cc1 (centres undefined)	i	3	63	79*	2	-0.44
Cc1cccc(CN(C(=S)Nc2c(C)cccc2C)c2cccnc2)c1	i	4	10	87*	2	-0.014
O=[N+]([O-])c1ccccc1/C=N/N1CCN(c2ccncc2S(=O)(=O)N2CCCCC2)CC1	i	3	13	99*	-3	-0.88
